Screening results: PubChem, Broad Institute
Shown is part of a subset that was picked to be rich in hits.
A1 apoptosis 2 – compounds inhibiting A1, read as caspase activation; MEF A1-2A-BIM cells, caspase-Glo luminescence, 3 h; percent of clofoctol response, DMSO zero; caspase activation, % (test concentration not listed); 24,000 tested, under 10 active; in the data active = caspase activation above about 5.9%; inconclusive = no clear call, values can overlap the other calls; inactive = below about 2.2%
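Test system – A1-2A-BIM-expressing MEF cells · Input – 2500 cells/well · Medium – RPMI-1640 growth medium with 10% FBS · Compound dosing – 50 nL pinned compound · Timing – 3 h compound exposure at 37 °C · Technique – Caspase-Glo luminescence (DEVD substrate) · Evaluation – Caspase-3/7 activity from luminescence increase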
T cruzi intra – blocks T. cruzi growth inside host cells | intracellular Trypanosoma cruzi in host cells, plate reader | activity score (inhibition), % at 5.01 µM | actives 4.9% (n = 22,000) | AID 651903; in the data active = activity score above about 55%; inconclusive = no clear call, values can overlap the other calls;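 also: parasites and compound incubated about four days before reading; 0% = median of neutral control wells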
INS-1E rescue – preserves ATP levels in cytokine-treated INS-1E cells | INS-1E cytokine-induced death, ATP luminescence, 48 h; normalised: neutral wells 0, positive control 100 | protection from cytokine-induced ATP loss, % at 10 µM | actives 0.1% (n = 20,000) | AID 488910;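 active = mean replicate protection from cytokine-induced ATP loss at least 50% and at least 75% of replicates each reaching 50%; inconclusive = meets only one of the two criteria, mean or replicate share; inactive = fails both the mean and replicate share criteria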
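Assay system – rat INS-1E insulinoma cell line · Quantity – 8000 cells per well · Buffer or medium – RPMI without phenol red, 5% FBS · Schedule – 48 h co-treatment, 10 min post-lysis read · Technique – luminescent ATP assay (CellTiter-Glo)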
The depositor's hits bear a star; ? = inconclusive; . = no result given.

SMILES	A1 apoptosis 2	T cruzi intra	INS-1E rescue
C[C@@H]1CN([C@H](C)CO)C(=O)c2cccc(N(C)C)c2O[C@H]1CN(C)Cc1ccc(Oc2ccccc2)cc1	0	70*	-40
COC(=O)CCCCCCC(=O)N/N=C/c1ccc(C#N)cc1	.	3	4
COc1ccc(NC(=O)Nc2cccc3c2O[C@H](CN(C)Cc2ccc(C(F)(F)F)cc2)[C@H](C)CN([C@@H](C)CO)C3=O)cc1	0	-11	-10
C[C@@H]1CN([C@@H](C)CO)C(=O)c2cccc(NC(=O)Nc3ccc(C(F)(F)F)cc3)c2O[C@H]1CN(C)C(=O)NC1CCCCC1	-1	-9	-7
C[C@H](CO)N1C[C@H](C)[C@@H](CN(C)Cc2ccncc2)Oc2c(NC(=O)c3ccncc3)cccc2C1=O	-1	-34	-1
C[C@@H]1CN([C@@H](C)CO)C(=O)c2cccc(NC(=O)c3ccncc3)c2O[C@@H]1CN(C)Cc1ccc(Oc2ccccc2)cc1	2	78*	-20
C[C@@H]1CN([C@H](C)CO)C(=O)Cc2cc(N(C)C)ccc2O[C@@H]1CN(C)Cc1ccc2c(c1)OCO2	.	-23	-7
C[C@@H]1CN([C@H](C)CO)C(=O)c2cccc(NC(=O)C3CCCCC3)c2O[C@@H]1CN(C)Cc1ccc(Oc2ccccc2)cc1	-1	27	-34
CCCCN(CCCC)c1ccc(/C=N/NC(=O)c2ccccn2)cc1	.	52	-1
O=C(O)CCCCCCC(=O)N/N=C/c1ccc(S(=O)(=O)O)o1	1	-12	-9
COc1ccc(S(=O)(=O)N(C)C[C@H]2Oc3c(NC(=O)c4nc5ccccc5s4)cccc3C(=O)N([C@@H](C)CO)C[C@H]2C)cc1	.	30	-19
C[C@H]1CN([C@@H](C)CO)C(=O)c2cccc(NS(=O)(=O)c3ccc(Cl)cc3)c2O[C@H]1CN(C)Cc1ccc(Oc2ccccc2)cc1	.	43	-20
O=C(N/N=C/c1ccc(C(F)(F)F)cc1)c1ccccc1O	-6	-1	-13
COc1ccc(S(=O)(=O)Nc2ccc3c(c2)CC(=O)N([C@H](C)CO)C[C@@H](C)[C@@H](CN(C)S(=O)(=O)c2cccs2)O3)cc1	-1	77*	-1
C[C@@H]1CN([C@@H](C)CO)C(=O)Cc2cc(NC(=O)C3CC3)ccc2O[C@@H]1CN(C)Cc1ccc(C(F)(F)F)cc1	0	-13	-4
C[C@@H]1CN([C@@H](C)CO)C(=O)c2cc(NC(=O)Nc3ccc4c(c3)OCO4)ccc2O[C@@H](C)CCCCO[C@H]1CN(C)Cc1ccc(C(F)(F)F)cc1	-1	.	.
CC(C)=CCC[C@H](C)C/C=N/NC(=O)CCCCC(=O)NO	0	10	13
COc1ccc(NC(=O)Nc2ccc3c(c2)CC(=O)N([C@@H](C)CO)C[C@H](C)[C@H](CN(C)Cc2ccc(C(F)(F)F)cc2)O3)cc1	-1	2	-2
C[C@@H]1CN([C@@H](C)CO)C(=O)c2cccc(NC(=O)c3ccncc3)c2O[C@H]1CN(C)Cc1ccc(Cl)c(Cl)c1	0	78*	3
C[C@@H]1CN([C@@H](C)CO)C(=O)Cc2cc(NC(=O)Nc3ccc(F)cc3)ccc2O[C@@H]1CN(C)Cc1ccc(Oc2ccccc2)cc1	.	75*	0
C[C@@H]1CN([C@H](C)CO)C(=O)c2cccc(NS(=O)(=O)c3ccc(F)cc3)c2O[C@H]1CN(C)Cc1ccc(C(=O)Nc2ccccc2N)cc1	1	41	5
C[C@H](CO)N1C[C@H](C)[C@H](CN(C)CC2CC2)Oc2c(NC(=O)Nc3ccc(C(F)(F)F)cc3)cccc2C1=O	1	82*	-9
COc1cc(Br)c(/C=N/NC(=O)c2cccc(C(=O)NO)c2)cc1OC	2	-3	-5
C[C@H](CO)N1C[C@H](C)[C@H](CN(C)CC2CCCCC2)Oc2c(NC(=O)c3nc4ccccc4s3)cccc2C1=O	-1	66*	-31
O=C(CCCCC(=O)N/N=C/c1ccccc1[N+](=O)[O-])NO	-1	12	14
SMILES	A1 apoptosis 2	T cruzi intra	INS-1E rescue
COC(=O)CCCCCCC(=O)N/N=C/c1ccco1	1	-14	-3
COc1ccc(NC(=O)Nc2ccc3c(c2)C(=O)N([C@H](C)CO)C[C@H](C)[C@H](CN(C)C(=O)Nc2ccc(C(F)(F)F)cc2)OCCCC[C@@H](C)O3)cc1	-1	55	2
C[C@@H]1CN([C@@H](C)CO)C(=O)Cc2cc(NC(=O)Nc3cccc4ccccc34)ccc2O[C@H]1CN(C)Cc1ccc(Cl)c(Cl)c1	1	.	.
C[C@H](CO)N1C[C@H](C)[C@H](CN(C)Cc2ccccc2)OCCCC[C@H](C)Oc2ccc(NS(=O)(=O)c3ccccc3)cc2C1=O	0	.	.
COc1ccc(S(=O)(=O)N(C)C[C@H]2Oc3ccc(NS(=O)(=O)c4ccc(C)cc4)cc3CC(=O)N([C@H](C)CO)C[C@H]2C)cc1	1	64*	7
O=C(NCCO)C1=C[C@H](Oc2ccccc2I)[C@@H](O)[C@H](N(Cc2ccco2)C(=O)Cc2ccccc2)C1	0	.	.
C[C@H]1CN([C@@H](C)CO)C(=O)c2cc(NC(=O)Nc3cccc4ccccc34)ccc2O[C@@H]1CN(C)Cc1ccc(Oc2ccccc2)cc1	0	81*	-26
C[C@@H]1CCCCO[C@H](CN(C)CC2CCCCC2)[C@@H](C)CN([C@H](C)CO)C(=O)c2cc(NC(=O)Nc3cccc4ccccc34)ccc2O1	.	64*	-33
C[C@@H]1CN([C@H](C)CO)C(=O)Cc2cc(NS(=O)(=O)c3ccc(F)cc3)ccc2O[C@@H]1CN(C)Cc1ccc(-c2ccccc2)cc1	.	68*	-25
